The conditions of experiment [1]: by competition for I-A^u binding; cited from earlier work.
Experiment [2] addresses Detergent soluble I-A^u (mouse). In words: dissociation kinetics of fluorescein-labelled peptide.
Experiment [3] concerns the target T1, I-A^u (Mus musculus, UniProt P06344+P14438).
T1 sequence (P14438 1-227): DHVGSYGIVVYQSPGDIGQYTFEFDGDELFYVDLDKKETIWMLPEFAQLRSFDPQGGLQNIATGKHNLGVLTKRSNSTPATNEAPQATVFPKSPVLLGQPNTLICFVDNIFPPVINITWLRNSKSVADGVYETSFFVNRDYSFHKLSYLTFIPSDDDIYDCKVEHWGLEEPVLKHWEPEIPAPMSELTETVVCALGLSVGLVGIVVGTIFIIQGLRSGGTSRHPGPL
T1 sequence (P06344 28-263): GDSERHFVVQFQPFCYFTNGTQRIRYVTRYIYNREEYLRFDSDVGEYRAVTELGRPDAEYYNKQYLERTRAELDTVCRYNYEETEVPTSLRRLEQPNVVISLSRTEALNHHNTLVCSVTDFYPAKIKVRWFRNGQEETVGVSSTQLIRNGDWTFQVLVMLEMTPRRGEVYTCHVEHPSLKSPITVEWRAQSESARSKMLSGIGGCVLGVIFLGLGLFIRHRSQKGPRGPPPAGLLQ
The conditions noted are these: for Copy/cell: peptides eluted from I-A^u, T cell–depleted B10.PL splenocytes, MBP 95 μg/ml, 16 h, 37°C, based on copy number/cell of MBPAc1-18, determined by comparison to angiotensin control; for times more detected than MBP125–135 peptides: eluted from I-A^u, MBP-pulsed splenocytes. The method in brief:
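Spleen cells depleted of T cells (2 × 10^6 cells/ml in RPMI) were incubated 16 h at 37°C with MBP (95 μg/ml). I-Au was captured with anti-I-Au antibody on Protein A beads. Peptides were eluted in 10% acetic acid through a 10 kD filter. About 6 × 10^6 cell equivalents were spiked with 2 fmol angiotensin I and run on C18 gradient LC into FT-ICR MS. Amounts were normalized to the angiotensin standard, and identity was confirmed by CAD MS/MS and coelution with synthetic peptide.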

Experiment [4] concerns MBPAc1–11-specific TCR Tg T cells. Format: cell-based, mouse. The conditions noted are these: 50 uM peptide; fixed splenocytes; two TCR Tg lines. The gist of the method:
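T cells from MBPAc1–11 TCR transgenic mice were purified with anti-Vα2.3 or anti-Vβ8.1/8.2 and sorted free of I-Au+ cells. They were plated at 2 × 10^5/well in complete RPMI with 50 uM peptide or 95 μg/ml MBP. APCs were 10^6 splenocytes per well, either irradiated live or fixed in 0.1% paraformaldehyde for 5 min at room temperature. Cultures ran 48 h, were pulsed with [3H]-thymidine and harvested 18 h later.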

In experiment [5] the target is T1, I-A^u. The note with it: cited from earlier work.
For experiment [6], the target named is T1, I-A^u. Description: Dissociation of fluorescein-labeled MBP peptides from soluble I-A^u. Format: binding. The note with it: for dissociation kinetics (in words): fluorescein-labeled peptide, soluble I-A^u, 1 h at 37°C, Fig. 2.
The subject of experiment [7] is T cells from MBP-primed mice. The note with it: synthetic peptides; cited from earlier work.
A further experiment relates to MBP-specific T cells. The note with it: B10.PL MBP-deficient shiverer (MBP^−/−) mice; cited from earlier work.
Setting [8] is: biphasic dissociation, 1 h incubation at 37°C, pH 5.3, HPSEC fluorescence.
Where [9] appears, read: incubation with I-A^u for 1 h at 37°C.

Ends that are not written are not given here.

With “rat MBPAc5–20: rat MBP peptide of earlier work (ref 17)”, in experiment [1], the “inhibition of EAE” value is recorded as “inhibited EAE induced by immunization with rat MBPAc1–11”.
In experiment [2], “MBPAc1–18 (synthetic, fluorescein-labelled) (peptide)” displayed a dissociation half-life, fast phase (t1/2fast) of 3.7 h; a dissociation half-life, slow phase (t1/2slow) of 117 h; a percent of bound peptide in long-lived complexes of 62%; a percent of bound peptide in short-lived complexes of 38%. Besides, in experiment [2], the percent of bound peptide in the long phase amounted to 77%.
In the experiment with I-A^u [3], “Ac1-22: N-acetylated NH2-terminal MBP peptide eluted from I-A^u (Ac-MGNHSGKRELSAEKASKDGEIH; UniProt P04370 1-22, looked up, fragment)” showed a Copy/cell of 5.7 copy/cell.
Regarding “123-136: MBP peptide from the MBP121–150 region eluted from I-A^u (DPTAASGGLDVMAS; UniProt P04370 123-136, looked up, fragment)”, in the experiment with I-A^u [3], the Copy/cell is 9.2 copy/cell.
Still for that read-out and setting: in the case of “Ac1-19: N-acetylated NH2-terminal MBP peptide eluted from I-A^u” it was 6.7 copy/cell.
“Ac1-20: N-acetylated NH2-terminal MBP peptide eluted from I-A^u (Ac-MGNHSGKRELSAEKASKDGE; UniProt P04370 1-20, looked up, fragment)” registered a Copy/cell in the experiment with I-A^u [3] of 24.4 copy/cell.
With “MBPAc1–11: N-acetylated NH2-terminal MBP epitope, low affinity I-A^u register (Ac-MGNHSGKRELS; UniProt P04370 1-11, looked up, fragment)”, the “T cell response on fixed APCs (in words)” value in experiment [4] was “responded well”. In addition, in the experiment with I-A^u [5], the “binding to I-A^u (in words)” value was “binds I-A^u poorly”. In the experiment with I-A^u [6], the “dissociation kinetics (in words)” value is “monophasic fast dissociation”.
“MBPAc1–17: N-acetylated NH2-terminal MBP peptide eluted from I-A^u”: in the experiment with I-A^u [3], the “times more detected than MBP125–135 peptides” value is listed as around 20 times.
As for “124-137: MBP peptide from the MBP121–150 region eluted from I-A^u (PTAASGGLDVMASQ; UniProt P04370 124-137, looked up, fragment)”, the Copy/cell with I-A^u [3] came to 9.2 copy/cell.
In the experiment with I-A^u [3], “120-137: MBP peptide from the MBP121–150 region eluted from I-A^u (IQEDPTAASGGLDVMASQ; UniProt P04370 120-137, looked up, fragment)” registered a Copy/cell of 3.4 copy/cell.
For “MBP125–135: synthetic peptide; core epitope within MBP121–150 (TAASGGLDVMA; UniProt P04370 125-135, looked up, fragment)”, the “stimulation of T cells from MBP-primed mice” value in experiment [7] is on record as “stimulated T cells from MBP-primed mice”. Further, the “affinity for I-A^u (in words)” value with I-A^u [5] is reported as “high affinity for I-A^u”.
With “Ac1-16: N-acetylated NH2-terminal MBP peptide eluted from I-A^u (Ac-MGNHSGKRELSAEKAS; UniProt P04370 1-16, looked up, fragment)”, the Copy/cell with I-A^u [3] was found to be 18.1 copy/cell.
In the case of “MBPAc9–20: MBP peptide (rat) of earlier work (ref 17) (Ac-RHGSKYLATAST; UniProt P02688 10-21, looked up, fragment)”, the “inhibition of EAE” value in experiment [1] is reported as “inhibited EAE induced by immunization with rat MBPAc1–11”.
For the molecule “MBPAc1–18: N-acetylated NH2-terminal MBP peptide containing both the MBPAc1–11 and MBP5–16 registers”, the “T cell response on fixed APCs (in words)” value in experiment [4] is on record as “respond well”. Besides, in the experiment with I-A^u [6] (setting [8]), the “t1/2fast (rapid-dissociation phase)” value amounted to 3.7 h and the “t1/2slow (slow phase)” value is listed as 117 h. Further, the “dissociation kinetics (in words)” value with I-A^u [6] is reported as “biphasic kinetics”. In the experiment with I-A^u [6] (setting [9]), the “peptide bound in long-lived complexes (slow phase)” value is around 62% and the “peptide bound in short-lived complexes (faster phase)” value is reported as around 38%. The “peptide bound in the long phase” value with I-A^u [6] (incubation with I-A^u for 16 h, unpublished data) worked out at 77%. Further, in the experiment with I-A^u [3], the “times more detected than MBP125–135 peptides” value is recorded as around 20 times and the Copy/cell stood at 622.0 copy/cell.
On to “MBPAc1–11 (synthetic, fluorescein-labelled) (peptide)”, for which, in experiment [2], the dissociation half-life (t1/2) came out at 0.5 h.
As for “MBP136–146: synthetic peptide; epitope within MBP121–150 (SQKRPSQRSKY; UniProt P04370 136-146, looked up, fragment)”, in experiment [7], the “stimulation of T cells from MBP-primed mice” value is recorded as “stimulated T cells from MBP-primed mice”. In the experiment with I-A^u [5], the “affinity for I-A^u (in words)” value was “high affinity for I-A^u”.

B1: myelin basic protein (protein, UniProt P04370 1-250, looked up)
Myelin basic protein: MGNHSGKRELSAEKASKDGEIHRGEAGKKRSVGKLSQTASEDSDVFGEADAIQNNGTSAEDTAVTDSKHTADPKNNWQGAHPADPGNRPHLIRLFSRDAPGREDNTFKDRPSESDELQTIQEDPTAASGGLDVMASQKRPSQRSKYLATASTMDHARHGFLPRHRDTGILDSIGRFFSGDRGAPKRGSGKDSHTRTTHYGSLPQKSQHGRTQDENPVVHFFKNIVTPRTPPPSQGKGGRDSRSGSPMARR
Take B1: the “T cell response after immunization” value in the experiment on MBP-specific T cells is “strong T cell responses directed toward MBP121–150”.

The record behind these values is publication PMC2193784 (The Journal of Experimental Medicine, 2003).
